{"source": "paper PMC9401513", "about": "(Clinical Cancer Research, 2021)", "key": {"[1]": {"molecular_target": "CYP3A4 (Homo sapiens, UniProt P08684)", "sequence (P08684 whole entry)": "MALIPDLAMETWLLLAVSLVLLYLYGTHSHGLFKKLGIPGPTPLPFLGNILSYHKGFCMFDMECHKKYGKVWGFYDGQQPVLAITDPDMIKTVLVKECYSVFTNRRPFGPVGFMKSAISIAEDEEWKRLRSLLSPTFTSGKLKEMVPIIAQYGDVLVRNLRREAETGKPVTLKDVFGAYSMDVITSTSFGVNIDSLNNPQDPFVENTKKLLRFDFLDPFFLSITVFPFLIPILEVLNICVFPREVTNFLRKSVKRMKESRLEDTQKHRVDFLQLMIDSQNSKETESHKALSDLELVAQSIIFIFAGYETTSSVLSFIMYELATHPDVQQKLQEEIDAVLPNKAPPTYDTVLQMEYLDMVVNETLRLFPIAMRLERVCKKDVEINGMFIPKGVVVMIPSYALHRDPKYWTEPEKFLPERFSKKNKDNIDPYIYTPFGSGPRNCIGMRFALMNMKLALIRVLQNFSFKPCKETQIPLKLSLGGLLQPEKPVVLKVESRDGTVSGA", "assay": "Drug-drug interaction substudy with multiple-dose fluconazole", "type": "in vivo", "conditions": "PF-06647020 co-administered with multiple-dose fluconazole, 11 patients", "in_short": "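Single-dose test ADC was given alone in cycle 1 (reference) and co-administered with multiple-dose fluconazole in cycle 2 (test). Unconjugated payload exposure was measured as dose-normalized AUCinf and Cmax from noncompartmental analysis. Results were expressed as ratios of adjusted geometric means with 90% confidence intervals.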"}, "[2]": {"assay": "Clinical pharmacokinetics", "type": "in vivo, human", "conditions": "0.2 to 3.7 mg/kg every 3 weeks dose levels of PF-06647020"}}, "note": "Where a SMILES comes first, the peptide text is derived from it. [ ]: non-standard residue; d: D form. The star is where a group is joined. Dolaproine = CO[C@@H]([C@@H]1CCCN1)[C@@H](C)C(=O)O; Dil = CC[C@H](C)[C@H](NC)[C@@H](CC(=O)O)OC; Doe = c1ccc(C[C@H](N*)c2nccs2)cc1; Aib = CC(C)(N)C(=O)O"}
{"molecule": "CC[C@H](C)[C@@H]([C@@H](CC(=O)N1CCC[C@H]1[C@H](OC)[C@@H](C)C(=O)N[C@@H](Cc1ccccc1)c1nccs1)OC)N(C)C(=O)[C@@H](NC(=O)C(C)(C)N)C(C)C", "note": "[PF-06380101, auristatin-0101] (H-[Aib]V[Dil][Dolaproine]-Doe)", "values": [{"measurement": "impact of fluconazole co-administration on overall exposure", "setting": "[1]", "value": "did not have a notable impact"}]}
{"molecule": "hu6M024: humanized anti-PTK7 mAb (IgG1); total antibody = conjugated or unconjugated mAb (antibody, chains of the INN, looked up, V domains shown) VH: QVQLVQSGPEVKKPGASVKVSCKASGYTFTDYAVHWVRQAPGKRLEWIGVISTYNDYTYNNQDFKGRVTMTRDTSASTAYMELSRLRSEDTAVYYCARGNSYFYALDYWGQGTSVTVSS VL: EIVLTQSPATLSLSPGERATLSCRASESVDSYGKSFMHWYQQKPGQAPRLLIYRASNLESGIPARFSGSGSGTDFTLTISSLEPEDFAVYYCQQSNEDPWTFGGGTKLEIK", "values": [{"measurement": "systemic exposure (AUCtau, Cmax) versus dose", "setting": "[2]", "value": "generally increased in a dose-related manner"}, {"measurement": "impact of fluconazole co-administration on overall exposure", "setting": "[1]", "value": "did not have a notable impact"}]}
